From ChEMBL document CHEMBL1154352, “Toll-like receptor 7 selective synthetic oligoribonucleotide agonists: synthesis and structure-activity relationship studies” (J Med Chem, 2009) come the findings set out here.

The source made the active and inactive calls. No cut-off for these calls is given here.

The subject of series [1] is PBMC. In words: Immunomodulatory activity in human PBMC assessed as induction of IFN-alpha at 100 ug/ml after 24 hrs.
Series [2] deals with T1, Toll-like receptor 9 (Mus musculus) (UniProt Q9EQU3).
T1 sequence (whole entry): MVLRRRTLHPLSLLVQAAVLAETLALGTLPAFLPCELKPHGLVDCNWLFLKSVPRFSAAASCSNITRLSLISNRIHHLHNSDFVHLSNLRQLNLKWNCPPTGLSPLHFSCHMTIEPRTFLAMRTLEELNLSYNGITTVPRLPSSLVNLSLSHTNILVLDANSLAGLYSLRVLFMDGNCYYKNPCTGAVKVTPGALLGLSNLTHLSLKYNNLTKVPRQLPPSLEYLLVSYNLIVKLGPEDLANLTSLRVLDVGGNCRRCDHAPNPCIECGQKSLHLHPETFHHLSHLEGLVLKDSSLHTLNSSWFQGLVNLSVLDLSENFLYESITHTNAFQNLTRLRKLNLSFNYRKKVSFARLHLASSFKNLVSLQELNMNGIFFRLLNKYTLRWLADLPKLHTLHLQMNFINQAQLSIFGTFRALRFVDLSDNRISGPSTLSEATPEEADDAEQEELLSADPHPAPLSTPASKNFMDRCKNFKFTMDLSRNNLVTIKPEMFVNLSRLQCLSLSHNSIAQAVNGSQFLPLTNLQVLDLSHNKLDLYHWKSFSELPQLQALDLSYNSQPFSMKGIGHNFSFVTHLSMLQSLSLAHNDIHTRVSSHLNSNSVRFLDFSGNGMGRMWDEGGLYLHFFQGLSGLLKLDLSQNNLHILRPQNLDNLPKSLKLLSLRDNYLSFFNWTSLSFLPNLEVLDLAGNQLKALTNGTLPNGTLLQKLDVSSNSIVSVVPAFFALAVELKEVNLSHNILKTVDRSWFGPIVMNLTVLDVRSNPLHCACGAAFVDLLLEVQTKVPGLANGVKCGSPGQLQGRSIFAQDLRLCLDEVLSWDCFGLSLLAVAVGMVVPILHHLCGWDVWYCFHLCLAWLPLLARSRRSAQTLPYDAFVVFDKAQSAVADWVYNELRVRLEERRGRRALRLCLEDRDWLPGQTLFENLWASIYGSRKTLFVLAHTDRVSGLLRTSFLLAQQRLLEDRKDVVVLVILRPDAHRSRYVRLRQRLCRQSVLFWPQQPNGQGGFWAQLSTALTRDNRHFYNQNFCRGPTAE
Kind of series: Activation of mouse TLR9 expressed in HEK293 assessed as induction of NF-kappaB activity reporter gene assay. The series is classed as cell-based. A general note: A reporter such as luciferase makes a cellular process visible.

In series [3] the test system is Splenocyte. Kind of series: Immunomodulatory activity in C57BL/6 mouse splenocytes bearing TLR7 receptor assessed as IL6 release at 100 ug/ml after 24 hrs by ELISA. The series is classed as functional, cell-based. In outline: (§1)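 C57BL/6 splenocytes in RPMI 1640 with 10% FBS, penicillin/streptomycin, 2 mM L-glutamine, plated at 5 × 10^6 cells/mL; compounds in PBS added, 37 °C for 24 h. Supernatant IL-12 and IL-6 by ELISA; representative of three independent experiments.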
For orientation: An ELISA detects its analyte on a solid surface through an enzyme-linked reagent.

Series [4] deals with PBMC. In words: Immunomodulatory activity in human PBMC assessed as induction of IL12 at 100 ug/ml after 24 hrs. In kind it is functional, cell-based. In outline:
(§2)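 Human PBMCs plated at 5 × 10^6 cells/mL; compounds dissolved in PBS added at various concentrations, 37 °C for 24 h. Supernatant cytokines/chemokines quantified with human Luminex multiplex kit.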

For series [5], the target named is T2, Toll-like receptor 8 (Homo sapiens) (UniProt Q9NR97).
T2 sequence (whole entry): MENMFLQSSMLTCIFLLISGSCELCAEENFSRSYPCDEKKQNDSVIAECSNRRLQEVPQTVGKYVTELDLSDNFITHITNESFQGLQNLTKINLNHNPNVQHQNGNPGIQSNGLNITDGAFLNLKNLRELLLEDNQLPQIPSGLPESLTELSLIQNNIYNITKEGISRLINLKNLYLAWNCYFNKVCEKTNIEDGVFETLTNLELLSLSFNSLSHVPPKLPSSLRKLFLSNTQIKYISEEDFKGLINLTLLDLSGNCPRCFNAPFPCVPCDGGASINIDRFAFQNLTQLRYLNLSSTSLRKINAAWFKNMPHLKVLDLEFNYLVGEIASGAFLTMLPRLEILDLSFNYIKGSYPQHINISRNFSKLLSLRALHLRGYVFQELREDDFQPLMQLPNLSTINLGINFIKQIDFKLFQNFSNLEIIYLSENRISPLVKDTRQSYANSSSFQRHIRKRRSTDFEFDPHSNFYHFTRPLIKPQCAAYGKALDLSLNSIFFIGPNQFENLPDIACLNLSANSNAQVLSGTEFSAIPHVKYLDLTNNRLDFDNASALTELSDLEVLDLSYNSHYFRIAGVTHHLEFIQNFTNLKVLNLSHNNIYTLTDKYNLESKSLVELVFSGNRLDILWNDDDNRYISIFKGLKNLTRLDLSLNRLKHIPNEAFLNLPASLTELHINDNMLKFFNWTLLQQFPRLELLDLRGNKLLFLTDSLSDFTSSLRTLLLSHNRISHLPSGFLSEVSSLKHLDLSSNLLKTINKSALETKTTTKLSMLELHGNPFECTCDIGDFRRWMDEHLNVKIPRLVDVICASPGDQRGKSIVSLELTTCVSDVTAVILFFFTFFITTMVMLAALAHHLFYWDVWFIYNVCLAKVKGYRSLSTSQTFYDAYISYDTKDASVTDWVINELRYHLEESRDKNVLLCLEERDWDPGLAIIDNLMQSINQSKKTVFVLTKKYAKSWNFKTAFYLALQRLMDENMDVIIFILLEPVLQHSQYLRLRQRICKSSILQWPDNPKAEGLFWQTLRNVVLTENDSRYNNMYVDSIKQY
Kind of series: Activation of human TLR8 expressed in HEK293XL assessed as fold induction of NF-kappaB activity at 50 ug/ml after 18 hrs by reporter gene assay relative to control. The gist of the method:
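HEK293 cells stably expressing human TLR7 or TLR8, transiently transfected with SEAP reporter plasmid; medium replaced, SIMRA compounds added, 18 h incubation. Supernatant SEAP measured by QuantiBlue; expressed as fold increase in NF-κB activity over PBS control. Tabulated data at 50 μg/mL, representative of three independent experiments.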

For series [6], the system named is PBMC. Kind of series: Immunomodulatory activity in human PBMC assessed as induction of TNFalpha at 100 ug/ml after 24 hrs. The series is classed as functional, cell-based. The gist of the method: as §2
A short description of series [7]: Metabolic stability in human serum assessed as full length product remaining after 10 mins by HPLC. In kind it is ADME, cell-free. Particulars: read-out: Stability. The gist of the method: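 About 0.5 A260 units compound in 1% human serum in PBS, 37 °C; aliquot taken at 10 min, analysed by anion-exchange HPLC for percent intact full-length product.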
Series [8] deals with Splenocyte. In words: Immunomodulatory activity in C57BL/6 mouse splenocytes bearing TLR7 receptor assessed as IL12 release at 100 ug/ml after 24 hrs by ELISA. The series is classed as functional, cell-based. The gist of the method:
as §1

In series [9] the target is Toll-like receptor 3 (Homo sapiens) (UniProt O15455). In words: Activation of human TLR3 expressed in HEK293 assessed as induction of NF-kappaB activity reporter gene assay. In kind it is cell-based.
Chain of Toll-like receptor 3 (Homo sapiens) (O15455 whole entry): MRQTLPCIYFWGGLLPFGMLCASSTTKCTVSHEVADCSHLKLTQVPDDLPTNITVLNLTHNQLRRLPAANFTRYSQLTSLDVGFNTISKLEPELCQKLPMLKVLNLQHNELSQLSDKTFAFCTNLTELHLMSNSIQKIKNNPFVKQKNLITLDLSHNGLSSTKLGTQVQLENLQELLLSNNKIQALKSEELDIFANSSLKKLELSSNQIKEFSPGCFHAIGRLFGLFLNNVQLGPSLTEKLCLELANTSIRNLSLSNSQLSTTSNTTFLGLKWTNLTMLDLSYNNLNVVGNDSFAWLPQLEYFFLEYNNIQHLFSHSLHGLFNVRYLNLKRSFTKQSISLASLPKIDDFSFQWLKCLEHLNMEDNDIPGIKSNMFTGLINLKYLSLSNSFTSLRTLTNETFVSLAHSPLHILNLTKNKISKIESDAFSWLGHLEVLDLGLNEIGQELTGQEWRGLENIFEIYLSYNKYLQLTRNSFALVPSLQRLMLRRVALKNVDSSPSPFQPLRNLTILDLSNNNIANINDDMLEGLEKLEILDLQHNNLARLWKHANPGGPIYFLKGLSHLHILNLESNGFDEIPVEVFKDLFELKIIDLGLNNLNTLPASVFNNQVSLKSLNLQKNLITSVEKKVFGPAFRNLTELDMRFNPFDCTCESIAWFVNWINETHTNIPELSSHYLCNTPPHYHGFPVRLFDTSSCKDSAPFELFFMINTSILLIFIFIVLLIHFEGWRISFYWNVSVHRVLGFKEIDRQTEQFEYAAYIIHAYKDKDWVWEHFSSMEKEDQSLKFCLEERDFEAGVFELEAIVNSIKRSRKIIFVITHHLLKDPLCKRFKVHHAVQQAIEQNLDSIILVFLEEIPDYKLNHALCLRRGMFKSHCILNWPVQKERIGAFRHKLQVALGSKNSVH

As to `Nc1ccn([C@@H]2O[C@H](COP(=O)(S)O[C@H]3[C@@H](O)[C@H](n4cnc5c(N)ncnc54)O[C@@H]3COP(=O)(S)O[C@H]3[C@@H](O)[C@H](n4ccc5c(=O)[nH]c(N)nc54)O[C@@H]3COP(=O)(S)O[C@H]3[C@@H](O)[C@H](n4ccc(=O)[nH]c4=O)O[C@@H]3COP(=O)(S)O[C@H]3[C@@H](O)[C@H](n4ccc5c(=O)[nH]c(N)nc54)O[C@@H]3COP(=O)(S)O[C@H]3[C@@H](O)[C@H](n4cnc5c(N)ncnc54)O[C@@H]3COP(=O)(S)O[C@H]3[C@@H](O)[C@H](n4cnc5c(N)ncnc54)O[C@@H]3CO)[C@@H](OP(=O)(S)OC[C@H]3O[C@@H](n4ccc5c(=O)[nH]c(N)nc54)[C@H](O)[C@@H]3OP(=O)(S)OC[C@H]3O[C@@H](n4ccc(N)nc4=O)[C@H](O)[C@@H]3OP(=O)(S)OC[C@H]3O[C@@H](n4ccc(=O)[nH]c4=O)[C@H](O)[C@@H]3OP(=O)(S)OC[C@H]3O[C@@H](n4ccc(=O)[nH]c4=O)[C@H](O)[C@@H]3OP(=O)(S)OCC(O)COP(=O)(S)O[C@H]3[C@@H](O)[C@H](n4ccc(=O)[nH]c4=O)O[C@@H]3COP(=O)(S)O[C@H]3[C@@H](O)[C@H](n4ccc(=O)[nH]c4=O)O[C@@H]3COP(=O)(S)O[C@H]3[C@@H](O)[C@H](n4ccc(N)nc4=O)O[C@@H]3COP(=O)(S)O[C@H]3[C@@H](O)[C@H](n4ccc5c(=O)[nH]c(N)nc54)O[C@@H]3COP(=O)(S)O[C@H]3[C@@H](O)[C@H](n4ccc(N)nc4=O)O[C@@H]3COP(=O)(S)O[C@H]3[C@@H](O)[C@H](n4cnc5c(N)ncnc54)O[C@@H]3COP(=O)(S)O[C@H]3[C@@H](O)[C@H](n4ccc5c(=O)[nH]c(N)nc54)O[C@@H]3COP(=O)(S)O[C@H]3[C@@H](O)[C@H](n4ccc(=O)[nH]c4=O)O[C@@H]3COP(=O)(S)O[C@H]3[C@@H](O)[C@H](n4ccc5c(=O)[nH]c(N)nc54)O[C@@H]3COP(=O)(S)O[C@H]3[C@@H](O)[C@H](n4cnc5c(N)ncnc54)O[C@@H]3COP(=O)(S)O[C@H]3[C@@H](O)[C@H](n4cnc5c(N)ncnc54)O[C@@H]3CO)[C@H]2O)c(=O)n1` (stereo partly drawn), the IFN-alpha with PBMC [1] came to 204 pg/mL. In addition, the result in [2] and in series [9] was inactive. Also, the result with Splenocyte [3] and in the series on Splenocyte [8] was Active. Moreover, the Activity in the series with PBMC [4] worked out at 352 pg/mL; with PBMC [6] it was 26.2 pg/mL. Also, the fold change (FC) in [5] was 0.7. For the same compound, the remaining at 10 min in [7] is 87%.
With `Nc1ccn([C@@H]2O[C@H](CO[C@H]3[C@@H](O)[C@H](n4cnc5c(N)ncnc54)O[C@@H]3COP(=O)(S)O[C@H]3[C@@H](O)[C@H](n4ccc5c(=O)[nH]c(N)nc54)O[C@@H]3COP(=O)(S)O[C@H]3[C@@H](O)[C@H](n4ccc(=O)[nH]c4=O)O[C@@H]3COP(=O)(S)O[C@H]3[C@@H](O)[C@H](n4cnc5c(N)ncnc54)O[C@@H]3COP(=O)(S)O[C@H]3[C@@H](O)[C@H](n4ccc5c(=O)[nH]c(N)nc54)O[C@@H]3COP(=O)(S)O[C@H]3[C@@H](O)[C@H](n4ccc(=O)[nH]c4=O)O[C@@H]3CO)[C@@H](OP(=O)(S)OC[C@H]3O[C@@H](n4ccc5c(=O)[nH]c(N)nc54)[C@H](O)[C@@H]3OP(=O)(S)OC[C@H]3O[C@@H](n4cnc5c(N)ncnc54)[C@H](O)[C@@H]3OP(=O)(S)OC[C@H]3O[C@@H](n4ccc(=O)[nH]c4=O)[C@H](O)[C@@H]3OP(=O)(S)OC[C@H]3O[C@@H](n4ccc(=O)[nH]c4=O)[C@H](O)[C@@H]3OP(=O)(S)OCC(O)COP(=O)(S)O[C@H]3[C@@H](O)[C@H](n4ccc(=O)[nH]c4=O)O[C@@H]3COP(=O)(S)O[C@H]3[C@@H](O)[C@H](n4ccc(=O)[nH]c4=O)O[C@@H]3COP(=O)(S)O[C@H]3[C@@H](O)[C@H](n4cnc5c(N)ncnc54)O[C@@H]3COP(=O)(S)O[C@H]3[C@@H](O)[C@H](n4ccc5c(=O)[nH]c(N)nc54)O[C@@H]3COP(=O)(S)O[C@H]3[C@@H](O)[C@H](n4ccc(N)nc4=O)O[C@@H]3CO[C@H]3[C@@H](O)[C@H](n4cnc5c(N)ncnc54)O[C@@H]3COP(=O)(S)O[C@H]3[C@@H](O)[C@H](n4ccc5c(=O)[nH]c(N)nc54)O[C@@H]3COP(=O)(S)O[C@H]3[C@@H](O)[C@H](n4ccc(=O)[nH]c4=O)O[C@@H]3COP(=O)(S)O[C@H]3[C@@H](O)[C@H](n4cnc5c(N)ncnc54)O[C@@H]3COP(=O)(S)O[C@H]3[C@@H](O)[C@H](n4ccc5c(=O)[nH]c(N)nc54)O[C@@H]3COP(=O)(S)O[C@H]3[C@@H](O)[C@H](n4ccc(=O)[nH]c4=O)O[C@@H]3CO)[C@H]2O)c(=O)n1` (stereo partly drawn), the IFN-alpha in the series on PBMC [1] was determined as 183 pg/mL. The outcome in series [2] and in [9] was inactive. In addition, the outcome in the series with Splenocyte [3] and in the series with Splenocyte [8] was Active. For the same compound, the Activity was 102 pg/mL in the series on PBMC [4] and 0 pg/mL in the series with PBMC [6]. In addition, the fold change (FC) in series [5] was 1.6. The remaining at 10 min in series [7] turned out to be 84%.
